Data as given in ChEMBL document CHEMBL4715736, “Identification of anticancer agents based on the thieno[2,3-b]pyridine and 1H-pyrazole molecular scaffolds” (2016).

Each compound was assayed on SR (assay: Growth inhibition of human SR cells assessed as cell growth at 0.01 uM incubated for 48 hrs by sulforhodamine B assay relative to control). Settings: read-out: Activity.
Assay type: functional
CCc1ccccc1NC(=O)c1sc2nc3c(cc2c1N)C(=O)CCC3 gave a growth at 0.01 µM of 100%.

The compounds below were run on HOP-92 (assay: Growth inhibition of human HOP-92 cells assessed as cell growth at 0.01 uM incubated for 48 hrs by sulforhodamine B assay relative to control). Settings: read-out: Activity.
Assay type: functional
CCc1ccccc1NC(=O)c1sc2nc3c(cc2c1N)C(=O)CCC3 gave a growth at 0.01 µM of 87%.

These compounds were tested on HCT-116 (assay: Growth inhibition of human HCT-116 cells assessed as cell growth at 0.01 uM incubated for 48 hrs by sulforhodamine B assay relative to control). Settings: read-out: Activity.
Assay type: functional
CCc1ccccc1NC(=O)c1sc2nc3c(cc2c1N)C(=O)CCC3 was tested, and the growth at 0.01 µM was 99%.

What follows are compounds tested on A498 (assay: Growth inhibition of human A498 cells assessed as cell growth at 0.01 uM incubated for 48 hrs by sulforhodamine B assay relative to control). Settings: read-out: Activity.
Assay type: functional
Outline: (§1)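 NCI Developmental Therapeutics Program NCI60 panel. Compounds that were active in the 10 µM one-dose screen went on to dose–response testing. Growth at each concentration is expressed relative to untreated control (100%). GI50 (concentration giving 50% of maximal inhibition of proliferation) and TGI (concentration giving total growth inhibition) were derived from the curves.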
Work on CCc1ccccc1NC(=O)c1sc2nc3c(cc2c1N)C(=O)CCC3 yielded a growth at 0.01 µM of 80%.

The compounds below were run on SR (assay: Growth inhibition of human SR cells assessed as cell growth at 0.1 uM incubated for 48 hrs by sulforhodamine B assay relative to control). Settings: read-out: Activity.
Assay type: functional
In the case of CCc1ccccc1NC(=O)c1sc2nc3c(cc2c1N)C(=O)CCC3, the growth at 0.1 µM is reported as 96%.

What follows are compounds tested on OVCAR-5 (assay: Growth inhibition of human OVCAR-5 cells assessed as cell growth at 0.1 uM incubated for 48 hrs by sulforhodamine B assay relative to control). Settings: read-out: Activity.
Assay type: functional
Compound CCc1ccccc1NC(=O)c1sc2nc3c(cc2c1N)C(=O)CCC3 has a growth at 0.1 µM of 83%.

The compounds below were run on TK-10 (assay: Growth inhibition of human TK-10 cells assessed as cell growth at 0.1 uM incubated for 48 hrs by sulforhodamine B assay relative to control). Settings: read-out: Activity.
Assay type: functional
In the case of CCc1ccccc1NC(=O)c1sc2nc3c(cc2c1N)C(=O)CCC3, the growth at 0.1 µM is reported as 97%.

The compounds below were run on UO-31 (assay: Growth inhibition of human UO-31 cells assessed as cell growth at 0.1 uM incubated for 48 hrs by sulforhodamine B assay relative to control). Settings: read-out: Activity.
Assay type: functional
In the case of CCc1ccccc1NC(=O)c1sc2nc3c(cc2c1N)C(=O)CCC3, the growth at 0.1 µM is reported as 85%.

The compounds below were run on A549 (assay: Growth inhibition of human A549/ATCC cells assessed as cell growth at 1 uM incubated for 48 hrs by sulforhodamine B assay relative to control). Settings: read-out: Activity.
Assay type: functional
Outline: as §1
In the case of CCc1ccccc1NC(=O)c1sc2nc3c(cc2c1N)C(=O)CCC3, the growth at 1 µM is reported as 39%.

The compounds below were run on NCI-H322M (assay: Growth inhibition of human NCI-H322M cells assessed as cell growth at 1 uM incubated for 48 hrs by sulforhodamine B assay relative to control). Settings: read-out: Activity.
Assay type: functional
CCc1ccccc1NC(=O)c1sc2nc3c(cc2c1N)C(=O)CCC3 showed a growth at 1 µM of 40%.

What follows are compounds tested on NCI-H460 (assay: Growth inhibition of human NCI-H460 cells assessed as cell growth at 1 uM incubated for 48 hrs by sulforhodamine B assay relative to control). Settings: read-out: Activity.
Assay type: functional
For CCc1ccccc1NC(=O)c1sc2nc3c(cc2c1N)C(=O)CCC3, the growth at 1 µM was 9%.

Each compound was assayed on 786-0 (assay: Growth inhibition of human 786-0 cells assessed as cell growth at 1 uM incubated for 48 hrs by sulforhodamine B assay relative to control). Settings: read-out: Activity.
Assay type: functional
Outline: as §1
Work on CCc1ccccc1NC(=O)c1sc2nc3c(cc2c1N)C(=O)CCC3 yielded a growth at 1 µM of 38%.

The compounds below were run on CAKI-1 (assay: Growth inhibition of human CAKI-1 cells assessed as cell growth at 1 uM incubated for 48 hrs by sulforhodamine B assay relative to control). Settings: read-out: Activity.
Assay type: functional
Outline: as §1
With CCc1ccccc1NC(=O)c1sc2nc3c(cc2c1N)C(=O)CCC3 the growth at 1 µM was 33%.

What follows are compounds tested on CCRF-CEM (assay: Growth inhibition of human CCRF-CEM cells assessed as cell growth at 100 uM incubated for 48 hrs by sulforhodamine B assay relative to control). Settings: read-out: Activity.
Assay type: functional
Outline: as §1
With CCc1ccccc1NC(=O)c1sc2nc3c(cc2c1N)C(=O)CCC3 the growth at 100 µM was 8%.

These compounds were tested on NCI-H322M (assay: Growth inhibition of human NCI-H322M cells assessed as cell growth at 100 uM incubated for 48 hrs by sulforhodamine B assay relative to control). Settings: read-out: Activity.
Assay type: functional
For CCc1ccccc1NC(=O)c1sc2nc3c(cc2c1N)C(=O)CCC3, the growth at 100 µM was 23%.

These compounds were tested on NCI-H522 (assay: Growth inhibition of human NCI-H522 cells assessed as cell growth at 100 uM incubated for 48 hrs by sulforhodamine B assay relative to control). Settings: read-out: Activity.
Assay type: functional
CCc1ccccc1NC(=O)c1sc2nc3c(cc2c1N)C(=O)CCC3 showed a growth at 100 µM of 19%.

What follows are compounds tested on HT-29 (assay: Growth inhibition of human HT-29 cells assessed as cell growth at 100 uM incubated for 48 hrs by sulforhodamine B assay relative to control). Settings: read-out: Activity.
Assay type: functional
Compound CCc1ccccc1NC(=O)c1sc2nc3c(cc2c1N)C(=O)CCC3 has a growth at 100 µM of -7%.

The compounds below were run on SNB-75 (assay: Growth inhibition of human SNB-75 cells assessed as cell growth at 100 uM incubated for 48 hrs by sulforhodamine B assay relative to control). Settings: read-out: Activity.
Assay type: functional
Work on CCc1ccccc1NC(=O)c1sc2nc3c(cc2c1N)C(=O)CCC3 yielded a growth at 100 µM of -19%.

The compounds below were run on UACC-257 (assay: Growth inhibition of human UACC-257 cells assessed as cell growth at 100 uM incubated for 48 hrs by sulforhodamine B assay relative to control). Settings: read-out: Activity.
Assay type: functional
For CCc1ccccc1NC(=O)c1sc2nc3c(cc2c1N)C(=O)CCC3, the growth at 100 µM was 25%.

Each compound was assayed on BT-549 (assay: Growth inhibition of human BT-549 cells assessed as cell growth at 100 uM incubated for 48 hrs by sulforhodamine B assay relative to control). Settings: read-out: Activity.
Assay type: functional
CCc1ccccc1NC(=O)c1sc2nc3c(cc2c1N)C(=O)CCC3 gave a growth at 100 µM of 11%.

Each compound was assayed on MDA-MB-468 (assay: Growth inhibition of human MDA-MB-468 cells assessed as cell growth at 100 uM incubated for 48 hrs by sulforhodamine B assay relative to control). Settings: read-out: Activity.
Assay type: functional
Work on CCc1ccccc1NC(=O)c1sc2nc3c(cc2c1N)C(=O)CCC3 yielded a growth at 100 µM of -8%.

The compounds below were run on HOP-62 (assay: Growth inhibition of human HOP-62 cells incubated for 48 hrs by sulforhodamine B assay). Settings: not given.
Assay type: functional
Outline: (§2)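 NCI60 panel at the NCI Developmental Therapeutics Program. Only compounds active in the 10 µM screen went to dose-response testing. GI50, the concentration giving 50% of maximal inhibition of proliferation, and TGI, the concentration giving total growth inhibition, were derived from the dose-response curves.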
CCc1ccccc1NC(=O)c1sc2nc3c(cc2c1N)C(=O)CCC3 gave a GI50 of 0.445 µM, an LC50 of over 100 µM and a TGI of at least 100 µM.

Each compound was assayed on NCI-H322M (assay: Growth inhibition of human NCI-H322M cells incubated for 48 hrs by sulforhodamine B assay). Settings: not given.
Assay type: functional
Outline: as §2
Compound CCc1ccccc1NC(=O)c1sc2nc3c(cc2c1N)C(=O)CCC3 has a TGI of over 100 µM.

Same assay, conditions: read-out: LC50 (the source's name)
CCc1ccccc1NC(=O)c1sc2nc3c(cc2c1N)C(=O)CCC3 showed a CC50 of over 100 µM.

Each compound was assayed on KM12 (assay: Growth inhibition of human KM12 cells incubated for 48 hrs by sulforhodamine B assay). Settings: not given.
Assay type: functional
Outline: as §2
For CCc1ccccc1NC(=O)c1sc2nc3c(cc2c1N)C(=O)CCC3, the GI50 was 0.402 µM, the LC50 was over 100 µM and the TGI was over 100 µM.

What follows are compounds tested on SF-295 (assay: Growth inhibition of human SF-295 cells incubated for 48 hrs by sulforhodamine B assay). Settings: not given.
Assay type: functional
Outline: (§3)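 NCI DTP 60-line human tumour panel. Dose-response curves were run only for ligands active in the initial 10 µM screen. GI50 (concentration giving 50% of maximal inhibition of proliferation) and TGI (concentration giving total growth inhibition) were derived from these curves.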
CCc1ccccc1NC(=O)c1sc2nc3c(cc2c1N)C(=O)CCC3 showed a GI50 of 0.257 µM, an LC50 (concentration killing 50% of cells) of over 100 µM and a TGI of at least 100 µM.

Each compound was assayed on LOX IMVI (assay: Growth inhibition of human LOX IMVI cells incubated for 48 hrs by sulforhodamine B assay). Settings: not given.
Assay type: functional
Outline: as §2
For CCc1ccccc1NC(=O)c1sc2nc3c(cc2c1N)C(=O)CCC3, the GI50 was 0.645 µM, the LC50 was over 100 µM and the TGI was over 100 µM.

What follows are compounds tested on UACC-257 (assay: Growth inhibition of human UACC-257 cells incubated for 48 hrs by sulforhodamine B assay). Settings: not given.
Assay type: functional
Outline: as §3
Compound CCc1ccccc1NC(=O)c1sc2nc3c(cc2c1N)C(=O)CCC3 has a GI50 of 19.9 µM, an LC50 (concentration killing 50% of cells) of over 100 µM and a TGI of over 100 µM.

These compounds were tested on SN12C (assay: Growth inhibition of human SN12C cells incubated for 48 hrs by sulforhodamine B assay). Settings: not given.
Assay type: functional
Outline: as §3
In the case of CCc1ccccc1NC(=O)c1sc2nc3c(cc2c1N)C(=O)CCC3, the GI50 is reported as 0.676 µM and the TGI is reported as over 100 µM.

Same assay, conditions: read-out: LC50 (the source's name)
With CCc1ccccc1NC(=O)c1sc2nc3c(cc2c1N)C(=O)CCC3 the CC50 was over 100 µM.

The compounds below were run on MDA-MB-231 (assay: Growth inhibition of human MDA-MB-231 cells incubated for 48 hrs by sulforhodamine B assay). Settings: not given.
Assay type: functional
Outline: as §2
Compound CCc1ccccc1NC(=O)c1sc2nc3c(cc2c1N)C(=O)CCC3 has a GI50 of 1.25 µM and a TGI of over 100 µM.

Same assay, conditions: read-out: LC50 (the source's name)
Work on CCc1ccccc1NC(=O)c1sc2nc3c(cc2c1N)C(=O)CCC3 yielded a CC50 of over 100 µM.

What follows are compounds tested on Hs-578T (assay: Growth inhibition of human Hs-578T cells incubated for 48 hrs by sulforhodamine B assay). Settings: not given.
Assay type: functional
Outline: as §2
In the case of CCc1ccccc1NC(=O)c1sc2nc3c(cc2c1N)C(=O)CCC3, the GI50 is reported as 0.302 µM and the TGI is reported as over 100 µM.

Same assay, conditions: read-out: LC50 (the source's name)
CCc1ccccc1NC(=O)c1sc2nc3c(cc2c1N)C(=O)CCC3 was tested, and the CC50 was over 100 µM.
